Source: PubChem BioAssay
Sampled rows, rich in hits. Any-hit rate of the full collection: about 5.8%.
IDH1 mut inh: inhibitors of IDH1 R132H reductase, primary screen, biochemical, plate reader, single point | Isocitrate dehydrogenase [NADP] cytoplasmic (Homo sapiens), O75874 | diaphorase/resazurin fluorescence, 60 min | inhibition, % at 10 µM | hit rate 0.18% among 70,000; in the data active = inhibition above about 34%;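 also: 0% = DMSO and 100% = no enzyme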
Pf Dd2 inh: P. falciparum Dd2 growth inhibitors, primary screen, SYBR Green fluorescence, single dose replicates; 72 h; stronger effect = lower value; activity change, % at 10 µM; hit rate 2.3% among 94,000; in the data active = activity change below about -80%
T cruzi growth: T. cruzi intracellular proliferation inhibitors, primary screen, cell-based, beta-gal Tulahuen parasites, NIH3T3 host, luminescence | T. cruzi beta-gal in NIH3T3, GalScreen luminescence, 90 h | inhibition, % at 8.34 µM | hit rate 5.9% among 77,000 | AID 624255, 2012;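 active = mean inhibition above about 93%, with at least 55% of replicates each passing it, limit read from the data, passing the limit was not always enough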
KDM4C inh: inhibitors of GASC-1 (KDM4C) histone demethylase, primary screen, biochemical, single concentration HTS. Lysine-specific demethylase 4C (Homo sapiens), Q9H3R0. GST-KDM4C 2-372, H3K9me3 peptide, LANCE TR-FRET. inhibition, % at 12.5 µM. hit rate 0.15% among 96,000. AID 720574, 2013;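 active = mean replicate inhibition above about 25%, with at least 55% of replicates also reaching it, limit read from the data, passing the limit was not always enough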
Target sequence (Q9H3R0 2-372 limits assumed): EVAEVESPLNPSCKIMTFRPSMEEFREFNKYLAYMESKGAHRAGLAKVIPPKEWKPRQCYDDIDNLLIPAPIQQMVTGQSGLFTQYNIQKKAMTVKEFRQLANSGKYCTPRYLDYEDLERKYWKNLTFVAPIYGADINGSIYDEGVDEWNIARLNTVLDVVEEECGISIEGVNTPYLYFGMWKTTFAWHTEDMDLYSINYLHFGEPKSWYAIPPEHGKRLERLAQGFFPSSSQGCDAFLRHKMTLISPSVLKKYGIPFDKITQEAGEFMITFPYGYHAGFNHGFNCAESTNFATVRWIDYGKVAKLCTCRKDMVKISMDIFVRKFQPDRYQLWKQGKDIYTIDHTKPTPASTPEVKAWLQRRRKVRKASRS
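Material: N-terminal GST-fused human GASC-1 (KDM4C) fragment, residues 2-372. Input: 10 nM enzyme. Incubation: enzyme reaction 30 min, then detection 60 min, both room temperature. Doses: one test concentration per compound. Read-out basis: inhibition from TR-FRET ratio decrease. Detection: LANCE TR-FRET, excitation 340 nm, emissions 618 and 671 nm.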
* = called active by the depositor; ? = inconclusive; . = not tested or not shown; ! = not confirmed by another sample.

SMILES	IDH1 mut inh	Pf Dd2 inh	T cruzi growth	KDM4C inh
CN1c2ccc(C#Cc3cccc(F)c3)cc2[C@H]2[C@H](CCN2S(=O)(=O)c2ccccc2F)[C@@H]1CO	.	1	30	0
COc1ccc2c3c(n(C)c2c1)[C@H](CO)N(C(=O)C1CC1)CC31CN(C(=O)C2CCOCC2)C1	.	-87*	.	1
COC(=O)C[C@H]1C[C@H]2c3cc(N(C)C)ccc3O[C@H]2[C@H](CO)O1	-18	-6	-36	43*
C[C@@H]1CCCCO[C@H](CN(C)Cc2ccc(C(=O)Nc3ccccc3N)cc2)[C@@H](C)CN([C@H](C)CO)C(=O)c2cc(NS(=O)(=O)c3ccc(Cl)cc3)ccc2O1	.	-82*	89	10
Cc1ccc(NC(=O)CSc2ncccn2)cc1C	-1	.	.	.
O=C1CCC(C(=O)Nc2cc(F)cc(F)c2)=NN1	1	.	.	.
COC(=O)CCCCCCC(=O)N/N=C/c1cc(O)ccc1O	53*	.	.	.
C[C@H](CO)N1C[C@H](C)[C@@H](CN(C)C(=O)Nc2ccc(F)cc2)Oc2ccc(NC(=O)Nc3ccc(C(F)(F)F)cc3)cc2CC1=O	2	-88*	10	-1
C[C@@H]1CN([C@H](C)CO)C(=O)c2cc(NC(=O)Nc3ccccc3)ccc2O[C@@H](C)CCCCO[C@@H]1CN(C)CC1CCCCC1	-1	?	87	-1
COc1ccccc1Nc1ncnc2c1cnn2Cc1ccccc1	1	.	.	.
COc1cc(NC(=O)C(C)Oc2ccc(Cl)cc2Cl)ccc1NC(=O)c1ccco1 (centres undefined)	1	.	.	.
CCCNC(=O)N1[C@@H](C#N)[C@H](c2ccccc2-c2ccccc2F)[C@@H]1CO	.	-89*	.	-2
C(=C\c1ccc(C2[C@@H]3CN(Cc4nccs4)C[C@H]2N3)cc1)/c1ccccc1 (some centres undefined)	.	-88*!	.	-2
C[C@H](CO)N1C[C@H](C)[C@@H](CN(C)C(=O)Nc2ccccc2C(F)(F)F)OCc2ccccc2-c2c(n(C)c3ccccc23)C1=O	.	-30	.	.
CCc1ccc(O)c(NC(=S)NC(=O)COc2ccc(C)cc2C)c1	0	.	.	.
NC(=O)COc1ccccc1/C=N/NC(=O)CCCCC(=O)NO	-1	.	.	.
CC(C)NC(=O)Nc1cccc2c1O[C@H](CN(C)C(=O)Nc1ccc3c(c1)OCO3)[C@@H](C)CN([C@@H](C)CO)C2=O	3	16	10	2
C[C@H](CO)N1C[C@H](C)[C@@H](CN(C)Cc2ccccc2)Oc2ccc(NC(=O)Cc3cn(C)c4ccccc34)cc2CC1=O	0	-82*	70	-3
C[C@@H]1CN([C@@H](C)CO)C(=O)Cc2cc(NC(=O)Cn3cnnn3)ccc2O[C@H]1CN(C)Cc1ccc(C(F)(F)F)cc1	74*	-8	66	?
C[C@@H]1CN([C@@H](C)CO)C(=O)c2cccc(NC(=O)Nc3ccc(C(F)(F)F)cc3)c2O[C@H]1CN(C)Cc1ccc(C(=O)Nc2ccccc2N)cc1	.	-85*	.	1
C[C@@H]1CN([C@H](C)CO)C(=O)c2cc(NC(=O)NC3CCCCC3)ccc2O[C@@H](C)CCCCO[C@@H]1CN(C)S(=O)(=O)c1cccs1	-1	-84*	90	-3
Cc1cc(C(=O)Nc2cccc3c2O[C@H](CN(C)Cc2ccc(C(=O)Nc4ccccc4N)cc2)[C@@H](C)CN([C@H](C)CO)C3=O)n(C)n1	.	-88*	98	17
COc1ccc(S(=O)(=O)N(C)C[C@@H]2Oc3c(NC(=O)CCCCCC(=O)Nc4ccccc4N)cccc3C(=O)N([C@@H](C)CO)C[C@H]2C)cc1	0	-83*	.	-1
Cc1ccc(S(=O)(=O)N(C)C[C@@H]2Oc3c(NC(=O)CCCCCC(=O)Nc4ccccc4N)cccc3C(=O)N([C@@H](C)CO)C[C@H]2C)cc1	2	-88*	.	1
C[C@@H]1CN([C@H](C)CO)C(=O)c2cc(NC(=O)Nc3cccc4ccccc34)ccc2O[C@@H](C)CCCCO[C@@H]1CN(C)S(=O)(=O)c1ccc(F)cc1	.	-87*	8	0
CCCC(=O)N1CCC2(CC1)CN(Cc1ccc(Cl)cc1)[C@H](CO)c1[nH]c3cc(OC)ccc3c12	.	-85*	.	-1
Cc1ccc(S(=O)(=O)N(C)C[C@@H]2Oc3ncc(C#CCN(C)C)cc3C(=O)N([C@H](C)CO)C[C@@H]2C)cc1	0	5	14	1
CO[C@H]1CN(C)C(=O)c2cc(NC(=O)c3nc4ccccc4s3)ccc2OC[C@@H](C)N(Cc2ccncc2)C[C@H]1C	10	.	94	0
CN1c2ccc(-c3ccccc3F)cc2[C@H]2[C@H](CCN2C(=O)Cc2ccccn2)[C@@H]1CO	.	-16	88	3
C[C@@H]1CCCCO[C@@H](CN(C)C(=O)Nc2cccc3ccccc23)[C@H](C)CN([C@@H](C)CO)C(=O)c2cc(NC(=O)C3CCCCC3)ccc2O1	1	-83*	113	-8
